According to ChEMBL document CHEMBL1132814, “N-1 substituted pyrimidin-4-ones: novel, orally active inhibitors of lipoprotein-associated phospholipase A2” (Bioorg Med Chem Lett, 2000):

What follows are compounds tested against T1, Platelet-activating factor acetylhydrolase (Homo sapiens) (UniProt Q13093) (assay: Inhibition of Lipoprotein associated phospholipase A2 in human plasma at 100 nM).
T1 sequence (whole entry): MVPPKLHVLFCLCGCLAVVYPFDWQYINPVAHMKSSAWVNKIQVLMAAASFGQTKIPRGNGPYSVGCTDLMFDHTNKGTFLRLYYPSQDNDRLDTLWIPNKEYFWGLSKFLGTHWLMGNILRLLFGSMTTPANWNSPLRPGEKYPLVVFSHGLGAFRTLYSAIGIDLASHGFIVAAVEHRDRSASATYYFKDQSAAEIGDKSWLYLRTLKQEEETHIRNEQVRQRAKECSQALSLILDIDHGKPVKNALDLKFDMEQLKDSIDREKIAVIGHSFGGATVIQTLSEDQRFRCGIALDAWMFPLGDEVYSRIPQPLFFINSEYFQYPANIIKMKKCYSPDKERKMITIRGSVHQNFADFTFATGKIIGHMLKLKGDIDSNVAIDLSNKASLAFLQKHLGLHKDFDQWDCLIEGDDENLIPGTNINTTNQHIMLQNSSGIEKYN
Assay type: cell-free
How it was run: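 Whole plasma (human, or WHHL rabbit) mixed with compound in DMSO at a single concentration and preincubated 10 min at 37 °C before enzyme assay. Reaction ran 60 s in human plasma and 15 s in rabbit plasma, then stopped with CHCl3/MeOH (2:1). Released [3H]acetate was read by scintillation counting of the aqueous layer after chloroform extraction.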

Row | inhibition [%] | Structure (SMILES)
1 | 28 | Cn1cc(Cc2cncnc2)c(=O)nc1SCc1ccc(F)cc1
2 | 26 | O=c1nc(SCc2ccc(F)cc2)n(Cc2ccco2)cc1Cc1cncnc1
3 | 27 | O=c1nc(SCc2ccc(F)cc2)n(CCc2ccccc2)cc1Cc1cncnc1

What follows are compounds tested against T2, Platelet-activating factor acetylhydrolase (Homo sapiens, UniProt Q13093) (assay: Inhibition of isolated human lipoprotein associated phospholipase A2).
T2 sequence (Q13093 whole entry): T1 sequence (whole entry)

Row | Structure (SMILES) | IC50 [nM]
4 | CCCCCCc1ccc(CCn2cc(Cc3cncnc3)c(=O)nc2SCc2ccc(F)cc2)cc1 | 12
5 | O=c1nc(SCc2cccc(F)c2)n(Cc2ccco2)cc1Cc1cncnc1 | 250
6 | Cn1cc(Cc2cncnc2)c(=O)nc1SCc1ccc(F)cc1 | 285
7 | Cn1cc(Cc2cncnc2)c(=O)nc1SCCCCCCCC(=O)c1ccc(Cl)cc1 | 19
8 | CCn1cc(Cc2cncnc2)c(=O)nc1SCCCCCCCC(=O)c1ccc(Cl)cc1 | 39
9 | O=C(Cn1cc(Cc2cncnc2)c(=O)nc1SCc1ccc(F)cc1)NCCCCCCc1ccc(F)cc1 | 2
10 | O=c1nc(SCc2ccc(F)cc2)n(CCc2cccs2)cc1Cc1cncnc1 | 250
11 | O=c1nc(SCc2ccccc2)n(Cc2cccs2)cc1Cc1cncnc1 | 210
12 | O=c1nc(SCc2ccccc2)n(CCc2ccccc2)cc1Cc1cncnc1 | 210
13 | O=c1nc(SCc2ccc(F)c(F)c2)n(Cc2ccco2)cc1Cc1cncnc1 | 235
14 | O=C(CCCCCCCSc1nc(=O)c(Cc2cncnc2)cn1CCc1ccccc1)c1ccc(Cl)cc1 | 34
15 | COCCn1cc(Cc2cncnc2)c(=O)nc1SCCCCCCCC(=O)c1ccc(Cl)cc1 | 110
16 | O=C(CCCCCCCSc1nc(=O)c(Cc2cncnc2)cn1CCCc1ccccc1)c1ccc(Cl)cc1 | 90
17 | O=c1nc(SCc2ccc(F)cc2)n(Cc2ccco2)cc1Cc1cncnc1 | 300
18 | COCCn1cc(Cc2cncnc2)c(=O)nc1SCc1ccccc1 | 1200
19 | Cn1cc(Cc2cncnc2)c(=O)nc1SCc1ccccc1 | 660
20 | O=c1nc(SCc2ccccc2)n(Cc2ccccc2)cc1Cc1cncnc1 | 450
21 | O=c1nc(SCc2cccc(Cl)c2)n(Cc2ccco2)cc1Cc1cncnc1 | 960
22 | O=C(CCCCCCCSc1nc(=O)c(Cc2cncnc2)cn1Cc1ccccc1)c1ccc(Cl)cc1 | 36
23 | O=c1nc(SCc2ccc(Cl)cc2)n(Cc2ccco2)cc1Cc1cncnc1 | 1400
24 | O=C(CCCCCCCSc1nc(=O)c(Cc2cncnc2)cn1Cc1cccs1)c1ccc(Cl)cc1 | 11
25 | O=c1nc(SCc2ccccc2)n(CCCc2ccccc2)cc1Cc1cncnc1 | 300
26 | O=c1nc(SCc2ccccc2F)n(Cc2ccco2)cc1Cc1cncnc1 | 450
27 | O=C(CCCCCCCSc1nc(=O)c(Cc2cncnc2)cn1Cc1ccco1)c1ccc(Cl)cc1 | 16
28 | O=c1nc(SCc2ccccc2)n(CCc2cccs2)cc1Cc1cncnc1 | 350
29 | O=c1nc(SCc2ccc(F)c(F)c2)n(CCc2ccccc2)cc1Cc1cncnc1 | 110
30 | O=c1nc(SCc2ccc(F)cc2)n(CCc2ccccc2)cc1Cc1cncnc1 | 200

Continued, values first:

Row | IC50 [nM] | Structure (SMILES)
31 | 70 | CCCCCCCNC(=O)NCCn1cc(Cc2cncnc2)c(=O)nc1SCc1ccc(F)cc1
32 | 0.4 | CCCCCCCCC=CCCCCCCCCNC(=O)CCCn1cc(Cc2cncnc2)c(=O)nc1SCc1ccc(F)cc1
33 | 19 | CCCCCCCCCCCn1cc(Cc2cncnc2)c(=O)nc1SCc1ccc(F)cc1
34 | 7 | CCCCCCCCNC(=O)Cn1cc(Cc2cncnc2)c(=O)nc1SCc1ccc(F)cc1
35 | 0.7 | CCCCCCCC/C=C/CCCCCCCCNC(=O)CCCn1cc(Cc2cncnc2)c(=O)nc1SCc1ccc(F)cc1
36 | 4 | CCCCCCCCCCCCCCCCCCNC(=O)CCCn1cc(Cc2cncnc2)c(=O)nc1SCc1ccc(F)cc1
37 | 0.1 | CCCCCCCCCCNC(=O)CCCn1cc(Cc2cncnc2)c(=O)nc1SCc1ccc(F)cc1
38 | 3 | CCCCCCCN(C)C(=O)CCCn1cc(Cc2cncnc2)c(=O)nc1SCc1ccc(F)cc1
39 | 260 | CCCCNC(=O)CCCCCn1cc(Cc2cncnc2)c(=O)nc1SCc1ccc(F)cc1
40 | 25 | O=c1nc(SCc2ccc(F)cc2)n(CCCCCCCCCc2ccccc2)cc1Cc1cncnc1
41 | 2 | CCCCCCCC/C=C/CCCCCCCCNC(=O)Cn1cc(Cc2cncnc2)c(=O)nc1SCc1ccc(F)cc1
42 | 140 | CCCCCCCC(=O)NCCn1cc(Cc2cncnc2)c(=O)nc1SCc1ccc(F)cc1
43 | 19 | CCCCCCCNC(=O)Cn1cc(Cc2cncnc2)c(=O)nc1SCc1ccc(F)cc1
44 | 15 | CCCCCCCCN(C)C(=O)Cn1cc(Cc2cncnc2)c(=O)nc1SCc1ccc(F)cc1
45 | 1 | CCCCCCCCC=CCCCCCCCCNC(=O)Cn1cc(Cc2cncnc2)c(=O)nc1SCc1ccc(F)cc1
